The list is not random: actives were taken first. Their share in the collection is about 3.9%.
ANO1 activ: TMEM16A chloride channel activators or potentiators, primary screen, cell-based, HTS | HEK293 TMEM16A/YFP-H148Q/I152L, iodide quench fluorescence; active compounds read low | B-score at 10 µM | hit rate 0.3% among 340,000;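 active = fluorescence-ratio B-score plate-corrected deviation score at least 3 library SD below zero, with starting fluorescence score within 5 deviations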;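 note: channel opened by trigger with iodide after compound preincubation; score built on the fluorescence ratio of max minus min over baseline; more negative score means more quench and so TMEM16A activation or potentiation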
Target sequence (Q8BHY3 whole entry, looked up): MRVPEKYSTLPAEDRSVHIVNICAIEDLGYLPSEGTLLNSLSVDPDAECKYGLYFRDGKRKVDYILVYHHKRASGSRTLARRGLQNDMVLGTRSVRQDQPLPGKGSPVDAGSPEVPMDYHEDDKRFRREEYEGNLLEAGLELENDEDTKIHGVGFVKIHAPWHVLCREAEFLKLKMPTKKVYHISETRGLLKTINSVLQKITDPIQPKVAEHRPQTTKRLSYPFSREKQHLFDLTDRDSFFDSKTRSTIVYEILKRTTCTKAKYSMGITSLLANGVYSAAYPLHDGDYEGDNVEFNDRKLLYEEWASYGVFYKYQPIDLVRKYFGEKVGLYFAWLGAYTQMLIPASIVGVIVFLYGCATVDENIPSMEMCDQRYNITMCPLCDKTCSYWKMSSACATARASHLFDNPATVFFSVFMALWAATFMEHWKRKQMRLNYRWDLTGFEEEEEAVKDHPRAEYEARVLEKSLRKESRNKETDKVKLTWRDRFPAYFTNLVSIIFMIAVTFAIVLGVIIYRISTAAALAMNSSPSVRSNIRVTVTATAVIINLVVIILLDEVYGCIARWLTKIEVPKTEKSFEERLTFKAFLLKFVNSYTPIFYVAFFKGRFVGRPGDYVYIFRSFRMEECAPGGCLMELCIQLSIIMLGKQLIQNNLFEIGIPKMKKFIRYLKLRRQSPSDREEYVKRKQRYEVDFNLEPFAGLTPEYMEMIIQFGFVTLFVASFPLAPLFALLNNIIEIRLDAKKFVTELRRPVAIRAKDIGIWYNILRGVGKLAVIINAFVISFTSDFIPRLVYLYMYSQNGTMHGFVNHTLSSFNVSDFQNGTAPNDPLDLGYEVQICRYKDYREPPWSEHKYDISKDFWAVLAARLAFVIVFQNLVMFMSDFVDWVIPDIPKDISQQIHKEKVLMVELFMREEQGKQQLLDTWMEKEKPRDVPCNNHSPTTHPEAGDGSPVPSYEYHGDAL
TMEM16A inh: TMEM16A chloride channel inhibitors, primary screen, cell-based, HTS. HEK293 TMEM16A/YFP iodide influx fluorescence, ionomycin. normalized B-score (activity score, 25-100; higher = stronger inhibition) at 10 µM. AID 588511, 2011. Anoctamin-1 (Mus musculus), Q8BHY3. hit rate 1.2% among 310,000;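 active = ratio plate-corrected score three or more library SD toward inhibition, starting fluorescence score within five deviations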;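 note: score derived from kinetic fluorescence span divided by baseline fluorescence per well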
CRFBP-R2 block: antagonists of CRF-BP/CRF-R2 complex, primary screen, cell-based, HEK293, calcium dye fluorescence, uHTS. hit rate 0.59% among 350,000. inhibition, % at 11.8 µM. AID 588475, 2011. CRF-induced calcium fluorescence;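 active = inhibition of the ligand-induced calcium signal above about 50% at the single tested concentration, limit read from the data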
CRFR2-BP ag: agonists of CRF-BP/CRF-R2 complex, primary screen, cell-based, HEK293, calcium dye fluorescence, uHTS. CRF-binding protein / CRF receptor 2 complex (human). calcium dye fluorescence (FLIPR); percent of saturating CRF peptide response. activation, % at 13.2 µM. hit rate 0.46% among 350,000;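 active = activation of at least 50%, plus an integration ratio under a set limit after plate pattern correction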;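 note: plate controls were neutral control wells without compound for no effect and CRF at EC100 for full effect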
TAAR1 antagonist: human TAAR1 antagonists, primary screen, Fluo-8 calcium fluorescence, CHO RD-HGA16 cells; Trace amine-associated receptor 1 (Homo sapiens), Q96RJ0; antagonist; inhibition, % at 3 µM; hit rate 1.5% among 360,000;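 active = inhibition above a per-plate cutoff, the mean inhibition of test compounds on that plate plus 3 SD, cut at about 49% in these data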;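 note: 0% = DMSO plus EC80 beta-PEA response and 100% = DMSO alone without agonist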
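Assay system: CHO-derived RD-HGA16 cells stably expressing human TAAR1 plus Gα16. Timing: 140 s kinetic read after compound, 140 s after agonist. Technique: kinetic Fluo-8 calcium fluorescence measurement. Measure: % inhibition of agonist calcium response.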
TAAR1 agonist: human TAAR1 agonists, primary screen, Fluo-8 calcium fluorescence, CHO RD-HGA16 cells | Trace amine-associated receptor 1 (Homo sapiens), Q96RJ0 | vehicle wells 0%, saturating PEA agonist 100% | activation, % at 3 µM | hit rate 0.99% among 360,000;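 active = activation above the mean activation of all test compounds in the run plus 3 SD, cut at about 38% in these data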
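Test system: RD-HGA16 (CHO) cells co-expressing Gα16 and hTAAR1 | Doses: Single dose, 3 µM | Schedule: 17-24 h seeding, 75 min 37 °C dye, 30 min RT | Evaluation: % activation from peak over basal fluorescence ratio, DMSO-to-PEA scaled | Technique: Kinetic Fluo-8 calcium fluorescence | Benchmarks: Low control DMSO, high control PEA (EC100)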
TAAR1 ag confirm: human TAAR1 agonists, retest of hits, confirmation, Fluo-8 calcium fluorescence, CHO RD-HGA16 cells; shares compounds with TAAR1 agonist; scaled: DMSO 0%, maximal phenethylamine 100%; hit rate 82% among 2,400; activation, % at 3 µM;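 active = activation above a cutoff set at the run's mean compound activation plus 3 SD, cut at about 39% in these data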
Ga16 nonsel ag: nonselective calcium mobilization agonists, CHO-Ga16 cells, counter-screen for hTAAR1 agonist project, cell-based, fluorescence, CHO-Ga16 parental line; shares compounds with TAAR1 agonist; Fluo-8 calcium fluorescence; normalized to maximal ATP response, DMSO zero; activation, % at 3 µM; hit rate 50% among 2,400; AID 651787, 2012;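 active = activation above the run cutoff, the mean activation over all tested wells plus 3 SD, cut at about 12% in these data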;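 note: 0% = DMSO wells and 100% = maximal ATP response on the peak over basal ratio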
TAAR1 desensitize: TAAR1 desensitization by agonist hits, confirmation, counter-screen for TAAR1 agonist project, cell-based, fluorescence, tachyphylaxis. inhibition, % at 3 µM. hit rate 46% among 2,400. CHO RD-HGA16 hTAAR1, Fluo-8 calcium, beta-PEA response inhibition. AID 651951, 2012. shares compounds with TAAR1 agonist;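 active = inhibition above the run cutoff, the mean inhibition of all test compounds plus 3 SD, cut at about 49% in these data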;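 note: beta-PEA stimulus applied at its EC80; loss of beta-PEA calcium signal after compound pretreatment read as receptor desensitization; 0% = DMSO with beta-PEA at EC80 and 100% = DMSO alone without agonist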
Ga16 antag count: inhibition of ATP-evoked calcium response in CHO-Ga16 cells, counter-screen for TAAR1 agonist project, cell-based, fluorescence; AID 651952, 2012; hit rate 39% among 2,400; CHO-Ga16 ATP-induced calcium, Fluo-8 fluorescence; shares compounds with TAAR1 agonist; inhibition, % at 3 µM;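 active = inhibition above the plate's mean compound inhibition plus 3 SD, computed per plate, cut at about 22% in these data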;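 note: 0% = EC80 ATP with DMSO and 100% = DMSO wells without ATP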
The depositor's hits bear a star; i = inactive; . = no result given.

SMILES | ANO1 activ | TMEM16A inh | CRFBP-R2 block | CRFR2-BP ag | TAAR1 antagonist | TAAR1 agonist | TAAR1 ag confirm | Ga16 nonsel ag | TAAR1 desensitize | Ga16 antag count
CCS(=O)(=O)N1N=C(c2cccc(NS(C)(=O)=O)c2)CC1c1ccccc1 (stereo unspecified) | i | i | -3 | 4 | 2 | 4 | . | . | . | .
Cc1ccsc1/C=N/NC(=O)c1ccc2ccccc2c1 | i | i | 0 | 3 | 12 | 0 | . | . | . | .
CCc1ccc(Cn2nnc(C(=O)Nc3ccc(OC)cc3OC)c2N)cc1 | i | i | -62 | 16 | 10 | 72* | 60* | 22* | 25 | 20
CCO[C@H]1OC(C(=O)N2CCCCCCC2)=C[C@@H](c2ccccc2)[C@@H]1CCCO | i | i | 10 | -1 | 11 | 7 | . | . | . | .
O=C(NCc1ccncc1)c1ccc(Oc2ccccc2)cc1 | i | i | 8 | 1 | 0 | 0 | . | . | . | .
COc1ccc(-c2noc(N3CCC(C(=O)NCCCN4CCCC(C)C4)CC3)n2)cc1 (stereo unspecified) | i | i | 17 | -6 | -2 | 2 | . | . | . | .
Cc1ccc(C(=O)Nc2ccc3c(c2)C(=O)N(CC2CCCO2)C3=O)cc1 (stereo unspecified) | i | i | -12 | -9 | -12 | 3 | . | . | . | .
COc1ccccc1CCn1cnc(-c2cccc(Br)c2)c1C(C)C | . | . | . | . | 17 | 27 | . | . | . | .
Cc1cccc(C)c1-n1nnnc1C1c2ccccc2C(=O)N1CCOc1ccccc1 (stereo unspecified) | . | . | . | . | 2 | 0 | . | . | . | .
COc1cc(N/N=C/c2ccccc2O)ncn1 | i | i | -31 | 1 | 5 | 49* | 57* | 9 | 53* | 11
Cc1cc(NC(=O)c2c(F)cccc2F)n(-c2nc3ccccc3[nH]2)n1 | i | i | -63 | 10 | 23 | 4 | . | . | . | .
CCCCOc1ccccc1C(=O)NNC(=S)NC(=O)c1ccccc1[N+](=O)[O-] | i | i | -6 | 15 | 34 | 85* | 43* | 43* | 37 | 41*
Cc1[nH]c2ccccc2c1CN1CCc2ccccc2C1 | i | i | -3 | 1 | . | . | . | 4 | . | 6
COc1cccc(NC(=O)CN(C)C(=O)c2cc(-c3ccco3)nc3ccccc23)c1 | i | i | -23 | -2 | 48 | 13 | . | . | . | .
CCCCNS(=O)(=O)c1cc2c3c(c1)CCN3C(=O)CC2 | i | i | -18 | -2 | -13 | 6 | . | . | . | .
Cc1ccc(S(=O)(=O)Cc2ccc(C(=O)N3CCc4ccccc4C3)o2)cc1 | i | i | 1 | 0 | 64* | 69* | 48* | 5 | 11 | 16
CC1(CCc2ccc3c(c2)OCO3)NC(=O)c2ccccc2N1 (stereo unspecified) | i | i | 30 | 0 | 2 | 2 | . | . | . | .
Cc1ccc(SC(C)C(=O)NCCC2=CCCCC2)cc1 (stereo unspecified) | i | i | 1 | 1 | -33 | 0 | . | . | . | .
CCOC(=O)C1=C(CC)Nc2ccccc2N=C1NC(=O)CCNC(C)=O | i | i | -21 | 1 | -20 | 2 | . | . | . | .
CC(=O)N1CCCC(C)(C(=O)Nc2ccc3oc(C)nc3c2)C1 (stereo unspecified) | . | . | . | . | 2 | -1 | . | . | . | .
COc1ccc(S(=O)(=O)N2CCC(C(=O)N3CCc4ccccc4C3)CC2)cc1C | i | i | 43 | -3 | 9 | 52* | 76* | 1 | 20 | 11
NCCOc1ccc(C23CC4CC(CC(C4)C2)C3)cc1 | i | i | -66 | 17 | 16 | 81* | 94* | 60* | 81* | 76*
NC(c1ccccc1)c1csc(NC(=O)NCCc2ccccc2)n1 (stereo unspecified) | . | . | . | . | 11 | 62* | 28 | 5 | 16 | 15
Cc1ccccc1C(=O)N[C@@H](Cc1cccnc1)C(=O)N1CCC[C@H]1C(=O)NCCc1ccccc1Cl | . | . | . | . | 48 | 41* | 84* | 19* | 84* | 4
COc1ccc(NC(=O)COC(=O)c2cc(C)oc2C)c([N+](=O)[O-])c1 | i | . | -1 | 0 | 58* | 62* | -3 | 2 | 7 | 10
SMILES | ANO1 activ | TMEM16A inh | CRFBP-R2 block | CRFR2-BP ag | TAAR1 antagonist | TAAR1 agonist | TAAR1 ag confirm | Ga16 nonsel ag | TAAR1 desensitize | Ga16 antag count
CC(=O)N1C[C@H]2CON(C)[C@H]2C[C@H]1c1cccc(-c2cc(Cl)cc(Cl)c2)c1 | . | . | 7 | -1 | -12 | 1 | . | . | . | .
CCOC(=O)[C@]12CCCC=C1N(Cc1ccc3c(c1)OCO3)C(=O)[C@H](CC(=O)NCCc1ccccc1OC)C2 | . | . | . | . | 28 | 74* | 75* | -2 | 69* | 10
CCOC(=O)C1CCC(CNCc2ccc(Cl)cc2)CC1 (stereo unspecified) | i | i | -1 | -1 | 21 | 71* | 1 | 4 | 0 | -6
CCOc1ccccc1N1CCN(Cc2cn[nH]c2-c2ccc(F)cc2)CC1 | i | i | -16 | -1 | -29 | 95* | 83* | 41* | 22 | 12
Cc1ccc(C(=O)N(C)CC(=O)Nc2cccc(C)c2C)o1 | i | i | -4 | 2 | 3 | 0 | . | . | . | .
COc1ccccc1N1CCN(C(=O)c2ccc(CS(=O)(=O)c3ccccc3OC)o2)CC1 | i | i | -39 | 0 | 38 | 59* | 59* | 21* | 55* | 34*
